Experimental findings from ChEMBL document CHEMBL3769349, “Antiretroviral (HIV-1) activity of azulene derivatives” (Bioorg Med Chem, 2016) are described below.

Calls of active or inactive are those of the source.

In series [1] the test system is Human immunodeficiency virus 1. Briefly: Antiretroviral activity against HIV-1 based virus like particles infected in U2OS cells assessed as Gluc activity at highest non-toxic concentration. It is filed as functional.
A short description of series [2]: Cytotoxicity against human U2OS cells assessed as cell viability at highest non-toxic concentration.
The nature of series [3]: Selectivity index, ratio of CC50 for human U2OS cells to IC50 for HIV-1 based virus like particles infected in U2OS cells. It is filed as functional.
Series [4] can be described thus: Cytotoxicity against human U2OS cells. In kind it is cell-based. In a few lines:
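Cytotoxicity measured by real-time impedance monitoring (xCELLigence RTCA DP) in U2OS cells kept in IMDM with 10% FBS and Pen/Strep. Compounds tested at several concentrations. Viability compared with 0.5% DMSO vehicle-treated cells. Highest non-toxic concentration defined as the level lowering viability by less than 20%.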

Series [5] deals with Human immunodeficiency virus 1. Briefly: Antiretroviral activity against HIV-1 based virus like particles infected in U2OS cells. It is filed as functional, organism-based. The note with it: Human immunodeficiency virus 1, U2OS.
The nature of series [6]: Cytotoxicity against human TZM-bl cells. It is filed as cell-based.
Series [7] deals with Human immunodeficiency virus 1. Briefly: Antiretroviral activity against HIV-1 infected in TZM-bl cells after 48 hrs by luciferase assay. The note with it: Human immunodeficiency virus 1, TZM-bl.
Series [8] is described as follows: Selectivity index, ratio of CC50 for human TZM-bl cells to IC50 for HIV-1 infected in TZM-bl cells. It is filed as functional.
The target in series [9] is Human immunodeficiency virus type 1 reverse transcriptase (Human immunodeficiency virus 1, UniProt Q72547). Description: Inhibition of recombinant HIV-1 reverse transcriptase using 234 nt long RNA template after 10 mins by liquid scintillation analysis. In a few lines:
(§1)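 Cell-free DNA polymerase assay with recombinant HIV-1 reverse transcriptase (1 unit). Nucleotides: dATP/dGTP/dTTP, cold dCTP and [³³P]dCTP. Enzyme and compound preincubated 10 min at room temperature. Synthesis started with annealed 234-nt RNA template/18-nt DNA primer. Filter-bound radioactivity counted by liquid scintillation. DMSO served as negative control.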

Series [10] has as its target Human immunodeficiency virus type 1 reverse transcriptase (Human immunodeficiency virus 1) (UniProt Q72547). Briefly: Inhibition of recombinant HIV-1 reverse transcriptase at 500 uM using 234 nt long RNA template after 10 mins by liquid scintillation analysis. In a few lines:
as §1

`Clc1cc(-c2ccncc2)c2cccccc1-2`: the Activity in [1] came out at 36%. In addition, the viability (commonly a read-out of living cells in per cent, often relative to untreated cells) in series [2] was 80%.
Consider `Clc1cc(-c2ccccc2)c2cccccc1-2`, for which the Activity in series [1] is reported as 94%. The viability in [2] came to 88%.
Take `CCOC(=O)c1c(O)cc2cccccc1-2`: the “Ratio CC50/IC50” value in series [3] is listed as 34.1. The Activity in series [1] came out at 6.4%. For the same molecule, the viability in series [2] amounted to 89%. The CC50 (usually the concentration that lowers cell viability or growth by half) in [4] is 344 µM; in series [6] it was 260 µM. Moreover, in [5], the IC50 (commonly the midpoint of a concentration-inhibition curve) was 10.1 µM.
`Clc1cc(Br)c2cccccc1-2`: in [1], the Activity worked out at 32%. The viability in series [2] came out at 101%.
Take `CCOC(=O)c1ccc2cccccc1-2`: in [1], the Activity is given as 52%. Further, the viability in [2] worked out at 85%. In series [5], the IC50 was greater than 75 µM.
Take `O=C(O)c1cccc(-c2cc(Cl)c3cccccc2-3)c1`: the Activity in series [1] was 103%. For the same molecule, the viability in series [2] came out at 92%.
In the case of `CCOC(=O)c1c2cccccc-2c(C(=O)OCC)c1O`, the IC50 in series [7] was 20 µM; in series [9], 104 µM; in [5] it was 4.4 µM. Moreover, the “Ratio CC50/IC50” value in series [8] is listed as 3; in series [3] it was 16.4. Moreover, in series [1], the Activity was 3.5%. Besides, the viability in series [2] turned out to be 80%. The inhibition entry in series [10] is “Active”. Moreover, the CC50 in [4] worked out at 72.2 µM; in series [6] it was 65 µM.
On to `N#Cc1cccc(-c2ccc3cccccc2-3)c1`, for which, in [1], the Activity is 63%. The viability in [2] was found to be 80%.
For `Clc1c2cccccc-2c(Cl)c1-c1cncnc1`, in that order: 141% and 80%.
For `CCOC(=O)c1ccc(-c2cc(C(=O)OCC)c3cccccc2-3)o1`, in that order: 70% and 83%.
On to `Cc1ccnc2c1NC(=O)c1cccnc1N2C1CC1` [NEVIRAPINE], for which, in series [1], the Activity was 0.01%.
Consider `Oc1cc2cccccc-2c1`, for which the IC50 was 8.5 µM in series [7] and 2.2 µM in [5]. The “Ratio CC50/IC50” value in series [8] amounted to 7; in series [3] it was 12.2. The Activity in [1] was 51%. The viability in series [2] turned out to be 80%. Further, the CC50 turned out to be 26.8 µM in series [4] and 60 µM in series [6].
As for `Brc1cc(Br)c2cccccc1-2`, the Activity in series [1] amounted to 36%. Also, the viability in series [2] worked out at 96%.
For `Clc1cc(N2CCOCC2)c2cccccc1-2`, in that order: 98% and 80%.
For `c1ccc(-c2cc(-c3ccccc3)c3cccccc2-3)cc1`, in that order: 124% and 80%.
For `Cc1ccc(C(C)C)cc2c(C)ccc1-2` [GUAIAZULEN], in that order: 48% and 106%.
For `CCOC(=O)c1ncc(-c2ccc3cccccc2-3)cc1F`, the Activity in [1] came out at 80%. In addition, in series [2], the viability amounted to 86%.
For `Cc1cc(S(=O)(=O)[O-])c2c(C)ccc(C(C)C)cc1-2.[Na+]` [SODIUM GUALENATE], in that order: 154% and 91%.
